Results from ChEMBL document CHEMBL1129244, “Inhibition of UDP-N-acetylglucosamine import into Golgi membranes by nucleoside monophosphates” (J Med Chem, 1996).

Assays:
[1] = In vitro inhibition of UDP-[3H]-GlcNAc import into the lumen of the Golgi membranes from rabbit liver homogenate.; format: functional, tissue-based, Oryctolagus cuniculus
Summary of the method: (§1)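 Golgi-enriched membranes from rabbit liver homogenate incubated with 1 μM UDP-[³H]GlcNAc plus a range of inhibitor concentrations. Import into the lumen was measured by filtration under initial-velocity conditions, after 90 s at 25 °C, where uptake is linear with time. IC50 and standard deviation were obtained by curve fitting. For UDP, assays included 2 mM EDTA.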

[2] = Inhibitory concentration at which there is accumulation of UDP-[3H]-GlcNAc in the lumen of the Golgi membranes.; format: functional, cell membranes, Oryctolagus cuniculus
Summary of the method: (§2)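 Rabbit liver Golgi-enriched membranes were incubated as in the import assay with 1 μM UDP-[³H]GlcNAc and varied inhibitor concentrations. Uptake was allowed to reach equilibrium (20–30 min) before membrane-associated label was measured by filtration. 1 mM AMP-PNP was added to limit UDP-GlcNAc degradation. IC50 was derived by curve fitting; values are averages of at least three independent measurements.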

[3] = (§3) The compound was tested for inhibition of the rate of 1 uM UDP-[3H]-GlcNAc import into the lumen of the Golgi membranes.; format: functional, Oryctolagus cuniculus; summary of the method: as §1
[4] = The compound was tested for extent of UDP-[3H]-GlcNAc accumulation into the lumen of the Golgi membranes.; format: functional, Oryctolagus cuniculus; summary of the method: as §2
[5] = The compound was tested for extent of 1 uM UDP-[3H]-GlcNAc accumulation into the lumen of the Golgi membranes from rabbit liver homogenate; format: functional, tissue-based, Oryctolagus cuniculus; summary of the method: as §2
Oryctolagus cuniculus = species on record: Oryctolagus cuniculus; test: as §3; format: functional

Compound | IC50 [1] | IC50 [2] | IC50 [4] | other results
Cc1cn([C@@H]2O[C@H](COP(=O)(O)O)[C@@H](O)[C@@H]2F)c(=O)[nH]c1=O | > 200 µM |  |  | 
Nc1ccn([C@@H]2O[C@H](COP(=O)(O)O)[C@@H](O)[C@H]2O)c(=O)n1 (stereo in doubt; form 1) | > 100 µM |  |  | 
N[C@H]1[C@@H](OP(=O)(O)OP(=O)(O)OC[C@H]2O[C@@H](n3ccc(=O)[nH]c3=O)[C@H](O)[C@@H]2O)O[C@H](CO)[C@@H](O)[C@@H]1O [URACIL DIPHOSPHATE GLUCOSAMINE] |  | > 40 µM |  | IC50 [3]: 7 µM
O=c1ccn([C@@H]2O[C@H](COP(=O)(O)O)[C@@H](O)[C@H]2F)c(=O)[nH]1 | 11 µM |  |  | 
O=c1ccn([C@H]2C[C@H](O)[C@@H](COP(=O)(O)O)O2)c(=O)[nH]1 [DEOXYURIDINE MONOPHOSPHATE] | 8 µM |  |  | 
O=c1[nH]c(=O)n(C2CSC(COP(=O)(O)O)O2)cc1F (stereo unspecified) | 18 µM |  | 35 µM | 
CCc1cn(C2O[C@H](COP(=O)(O)O)[C@@H](O)[C@@H]2O)c(=O)[nH]c1=O (stereo partly specified) | 3.5 µM |  | 5 µM | 
Cc1cn([C@H]2CC[C@H](COP(=O)(O)O)O2)c(=O)[nH]c1=O | > 200 µM |  |  | 
O=c1[nH]c(=O)n([C@H]2C[C@H](O)[C@@H](COP(=O)(O)O)O2)cc1/C=C/Br |  |  |  | IC50 [3]: 5 µM
CC#Cc1cn([C@H]2C[C@H](O)[C@@H](COP(=O)(O)O)O2)c(=O)[nH]c1=O | > 40 µM |  | > 40 µM | 
O=c1[nH]c(=O)n(C2CC(F)C(COP(=O)(O)O)O2)cc1Cl (stereo unspecified) | 9 µM |  | 4 µM | 
Cc1cn([C@H]2C[C@H](N=[N+]=[N-])[C@@H](COP(=O)(O)O)O2)c(=O)[nH]c1=O (stereo in doubt; form 1) [AZIDOTHYMIDINE MONOPHOSPHATE] | 7 µM | 5 µM | 5 µM | 
Cc1cn(COCCOP(=O)(O)O)c(=O)[nH]c1=O | > 100 µM | > 100 µM | > 100 µM | 
Cc1cn([C@H]2C[C@H](O)[C@@H](COP(=O)(O)O)O2)c(=O)[nH]c1=O [THYMIDINE MONOPHOSPHATE] | 10 µM | 11 µM |  | IC50 [5]: 11 µM
CCCc1cn([C@H]2C[C@H](O)[C@@H](COP(=O)(O)O)O2)c(=O)[nH]c1=O |  |  |  | IC50 [3]: 100 µM
CC(=O)N[C@H]1[C@H]([C@H](O)[C@H](O)CO)O[C@](OP(=O)(O)OC[C@H]2O[C@@H](n3ccc(N)nc3=O)[C@H](O)[C@@H]2O)(C(=O)O)C[C@@H]1O | > 50 µM | 35 µM |  | 
N[C@H]1[C@@H](OP(=O)(O)OP(=O)(O)OC[C@H]2O[C@@H](n3ccc(=O)[nH]c3=O)[C@H](O)[C@@H]2O)O[C@H](CO)[C@H](O)[C@@H]1O [URACIL DIPHOSPHATE GALACTOSAMINE] |  |  |  | IC50 [3]: 40 µM
Cc1cn([C@H]2CC[C@@H](COP(=O)(O)O)O2)c(=O)[nH]c1=O | 9 µM |  |  | 
Cc1cn(C2CC(F)C(COP(=O)(O)O)O2)c(=O)[nH]c1=O (stereo unspecified) | 1.5 µM |  |  | 
Nc1ccn([C@@H]2O[C@H](COP(=O)(O)O)[C@@H](O)[C@H]2O)c(=O)n1 (stereo in doubt; form 2) | 10 µM |  |  | 
Cc1cn([C@H]2C[C@H](N=[N+]=[N-])[C@@H](COP(=O)(O)O)O2)c(=O)[nH]c1=O (stereo in doubt; form 2) [AZIDOTHYMIDINE MONOPHOSPHATE] | 85 µM | > 100 µM | > 100 µM | 
O=c1ccn(C2O[C@H](COP(=O)(O)O)[C@@H](O)[C@@H]2O)c(=O)[nH]1 (stereo partly specified) | 8 µM | 4 µM | 4 µM | 
CC(=O)N[C@@H]1[C@H](OP(=O)(O)OP(=O)(O)OC[C@H]2O[C@@H](n3ccc(=O)[nH]c3=O)[C@H](O)[C@@H]2O)O[C@@H](CO)[C@H](O)[C@H]1O |  | 4 µM |  | Km (Oryctolagus cuniculus): 2 µM; IC50 [3]: 7 µM
